In ChEMBL document CHEMBL1142330, “Omega-(2-Naphthyloxy) amino alkanes as a novel class of anti-hyperglycemic and lipid lowering agents” (Bioorg Med Chem, 2008):

Test system: Rattus norvegicus
Assay: Inhibition of phospholipids level in triton treated Charles Foster rat at 100 mg/kg, po
Format: functional
Conditions: not given
How it was run: (§1)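 Male Charles Foster rats (200–225 g) were used, six per group. They received Triton WR-1339 200 mg/kg i.p. together with oral compound at 100 mg/kg in 2% aqueous gum acacia, over 18 h; vehicle controls were included. Rats were then fasted overnight and bled retro-orbitally. Serum total cholesterol, phospholipids and triglyceride were assayed.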

In order of rising inhibition in vivo at 100 mg/kg:
1. c1ccc(CNCCCCOc2ccc3ccccc3c2)cc1  18%
2. Cc1ccc(NCCOc2ccc3ccccc3c2)cc1  30%
3. C/C=C1\C(=O)C[C@H]2[C@@H]3CCC4=CC(=O)CC[C@]4(C)[C@H]3CC[C@]12C [GUGGULSTERONE]  33%
4. c1ccc(CNCCOc2ccc3ccccc3c2)cc1  34%
5. COc1ccc(NCCCOc2ccc3ccccc3c2)cc1  38%

Test system: Rattus norvegicus
Assay: Antidiabetic activity in streptozotocin-induced diabetic albino Sprague-Dawley rat model assessed as decrease in blood glucose level at 100 mg/kg, po
Format: functional
Conditions: not given
How it was run: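 Overnight-fasted rats received streptozotocin 60 mg/kg i.p. in 100 mM citrate buffer, pH 4.5. After 48 h, animals with glucometer glucose of 200–400 mg/dl were grouped (n=6). Sample in 1% gum acacia was given orally at 100 mg/kg; controls received vehicle.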

In order of rising inhibition in vivo at 100 mg/kg:
1. c1ccc(CNCCOc2ccc3ccccc3c2)cc1  13%
2. COc1ccc(NCCCOc2ccc3ccccc3c2)cc1  28.5%

Test system: Syrian golden hamster
Assay: Inhibition of triglyceride level in Syrian golden hamster at 300 umol/kg after 10 days
Format: functional
Conditions: Mesocricetus auratus, 240 h

In order of rising inhibition in vivo at 300 µmol/kg:
1. c1ccc(CNCCOc2ccc3ccccc3c2)cc1  37%
2. COc1ccc(NCCCOc2ccc3ccccc3c2)cc1  48%

Test system: Rattus norvegicus
Assay: Antidiabetic activity in glucose loaded albino Sprague-Dawley rat model assessed as decrease in blood glucose level at 100 mg/kg, po
Format: functional
Conditions: not given
How it was run: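 Rats in groups of five were bled at baseline, then gavaged with test sample at 100 mg/kg. A glucose load of 2 g/kg was given 30 min later. Blood was collected at 30, 60, 90 and 120 min.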

In order of falling inhibition in vivo at 100 mg/kg:
1. c1ccc(CNCCOc2ccc3ccccc3c2)cc1  37.6%
2. COc1ccc(NCCCOc2ccc3ccccc3c2)cc1  33.6%
3. c1ccc(CNCCCCOc2ccc3ccccc3c2)cc1  8.89%
4. Cc1ccc(NCCOc2ccc3ccccc3c2)cc1  2.45%

Test system: Syrian golden hamster
Assay: Inhibition of glucose level in Syrian golden hamster at 300 umol/kg after 10 days
Format: functional
Conditions: Mesocricetus auratus, 240 h

In order of rising inhibition in vivo at 300 µmol/kg:
1. c1ccc(CNCCOc2ccc3ccccc3c2)cc1  9.5%
2. COc1ccc(NCCCOc2ccc3ccccc3c2)cc1  31%

Test system: Rattus norvegicus
Assay: Antidiabetic activity in sucrose loaded albino Sprague-Dawley rat model assessed as decrease in blood glucose level at 100 mg/kg, po
Format: functional
Conditions: not given
How it was run: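 Male Sprague–Dawley rats were fasted overnight and used in groups of five. Baseline blood was taken, then test sample was gavaged at 100 mg/kg. A sucrose load of […] followed 30 min later.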

In order of falling inhibition in vivo at 100 mg/kg:
1. c1ccc(CNCCOc2ccc3ccccc3c2)cc1  64%
2. COc1ccc(NCCCOc2ccc3ccccc3c2)cc1  31%
3. c1ccc(CNCCCCOc2ccc3ccccc3c2)cc1  16%
4. Cc1ccc(NCCOc2ccc3ccccc3c2)cc1  6.99%

Test system: Mus musculus
Assay: Antidiabetic activity in db/db mouse at 100 mg/kg after 24 hrs on day 3
Format: functional
Conditions: not given

In order of rising inhibition in vivo at 100 mg/kg:
1. c1ccc(CNCCOc2ccc3ccccc3c2)cc1  11.6%
2. COc1ccc(NCCCOc2ccc3ccccc3c2)cc1  28.9%

Test system: Mus musculus
Assay: Antidiabetic activity in db/db mouse at 100 mg/kg after 5 hrs on day 3
Format: functional
Conditions: not given

In order of falling inhibition in vivo at 100 mg/kg:
1. COc1ccc(NCCCOc2ccc3ccccc3c2)cc1  22.4%
2. c1ccc(CNCCOc2ccc3ccccc3c2)cc1  7%

Test system: Rattus norvegicus
Assay: Antidiabetic activity in sucrose challenged streptozotocin-induced diabetic albino Sprague-Dawley rat model assessed as decrease in blood glucose level at 100 mg/kg, po
Format: functional
Conditions: not given
How it was run: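 Diabetes was induced in overnight-fasted rats with streptozotocin 60 mg/kg i.p. in 100 mM citrate buffer, pH 4.5. Rats with glucose of 150–250 mg/dl at 48 h were selected. A sucrose load of 2.5 g/kg was given 30 min after oral dosing. Glucose was measured at 30–300 min and 24 h. Food was withheld, water allowed.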

In order of rising inhibition in vivo at 100 mg/kg:
1. c1ccc(CNCCOc2ccc3ccccc3c2)cc1  69.5%
2. COc1ccc(NCCCOc2ccc3ccccc3c2)cc1  73.8%

Test system: Syrian golden hamster
Assay: Inhibition of glycerol level in Syrian golden hamster at 300 umol/kg after 10 days
Format: functional
Conditions: Mesocricetus auratus, 240 h

In order of falling inhibition in vivo at 300 µmol/kg:
1. COc1ccc(NCCCOc2ccc3ccccc3c2)cc1  14%
2. c1ccc(CNCCOc2ccc3ccccc3c2)cc1  10%

Test system: Rattus norvegicus
Assay: Inhibition of cholesterol level in triton treated Charles Foster rat at 100 mg/kg, po
Format: functional
Conditions: not given
How it was run: as §1

In order of falling inhibition in vivo at 100 mg/kg:
1. C/C=C1\C(=O)C[C@H]2[C@@H]3CCC4=CC(=O)CC[C@]4(C)[C@H]3CC[C@]12C [GUGGULSTERONE]  34%
2. COc1ccc(NCCCOc2ccc3ccccc3c2)cc1  32.4%
3. c1ccc(CNCCOc2ccc3ccccc3c2)cc1  31%
4. Cc1ccc(NCCOc2ccc3ccccc3c2)cc1  27%
5. c1ccc(CNCCCCOc2ccc3ccccc3c2)cc1  10.1%

Test system: Syrian golden hamster
Assay: Inhibition of cholesterol level in Syrian golden hamster at 300 umol/kg after 10 days
Format: functional
Conditions: Mesocricetus auratus, 240 h

In order of rising inhibition in vivo at 300 µmol/kg:
1. COc1ccc(NCCCOc2ccc3ccccc3c2)cc1  14%
2. c1ccc(CNCCOc2ccc3ccccc3c2)cc1  14%

Test system: Syrian golden hamster
Assay: Inhibition of HDL level in Syrian golden hamster at 300 umol/kg after 10 days
Format: functional
Conditions: Mesocricetus auratus, 240 h

In order of falling inhibition in vivo at 300 µmol/kg:
1. COc1ccc(NCCCOc2ccc3ccccc3c2)cc1  15%
2. c1ccc(CNCCOc2ccc3ccccc3c2)cc1  13%

Test system: Rattus norvegicus
Assay: Inhibition of triglyceride level in triton treated Charles Foster rat at 100 mg/kg, po
Format: functional
Conditions: not given
How it was run: as §1

In order of falling inhibition in vivo at 100 mg/kg:
1. c1ccc(CNCCOc2ccc3ccccc3c2)cc1  37%
2. C/C=C1\C(=O)C[C@H]2[C@@H]3CCC4=CC(=O)CC[C@]4(C)[C@H]3CC[C@]12C [GUGGULSTERONE]  30%
3. COc1ccc(NCCCOc2ccc3ccccc3c2)cc1  28%
4. Cc1ccc(NCCOc2ccc3ccccc3c2)cc1  18%
5. c1ccc(CNCCCCOc2ccc3ccccc3c2)cc1  5%

Target: T1, Peroxisome proliferator-activated receptor delta (Homo sapiens) (UniProt Q03181)
T1 sequence (whole entry): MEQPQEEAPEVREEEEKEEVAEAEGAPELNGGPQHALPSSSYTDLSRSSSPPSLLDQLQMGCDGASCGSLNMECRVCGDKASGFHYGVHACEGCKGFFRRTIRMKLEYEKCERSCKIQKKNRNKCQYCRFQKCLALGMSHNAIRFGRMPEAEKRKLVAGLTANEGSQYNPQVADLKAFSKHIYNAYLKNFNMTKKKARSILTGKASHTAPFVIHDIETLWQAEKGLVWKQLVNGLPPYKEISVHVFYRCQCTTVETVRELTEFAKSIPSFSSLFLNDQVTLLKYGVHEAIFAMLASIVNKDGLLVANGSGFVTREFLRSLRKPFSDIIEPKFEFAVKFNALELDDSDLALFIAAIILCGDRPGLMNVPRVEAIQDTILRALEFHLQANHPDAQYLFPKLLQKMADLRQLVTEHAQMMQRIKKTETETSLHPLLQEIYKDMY
Assay: Inhibition of PPARdelta at 3 uM
Conditions: not given

In order of rising inhibition:
1. c1ccc(CNCCCCOc2ccc3ccccc3c2)cc1  22.4%
2. c1ccc(CNCCOc2ccc3ccccc3c2)cc1  31.3%
3. COc1ccc(NCCCOc2ccc3ccccc3c2)cc1  42.6%

Target: T2, Peroxisome proliferator-activated receptor gamma (Homo sapiens, UniProt P37231)
T2 sequence (P37231 whole entry): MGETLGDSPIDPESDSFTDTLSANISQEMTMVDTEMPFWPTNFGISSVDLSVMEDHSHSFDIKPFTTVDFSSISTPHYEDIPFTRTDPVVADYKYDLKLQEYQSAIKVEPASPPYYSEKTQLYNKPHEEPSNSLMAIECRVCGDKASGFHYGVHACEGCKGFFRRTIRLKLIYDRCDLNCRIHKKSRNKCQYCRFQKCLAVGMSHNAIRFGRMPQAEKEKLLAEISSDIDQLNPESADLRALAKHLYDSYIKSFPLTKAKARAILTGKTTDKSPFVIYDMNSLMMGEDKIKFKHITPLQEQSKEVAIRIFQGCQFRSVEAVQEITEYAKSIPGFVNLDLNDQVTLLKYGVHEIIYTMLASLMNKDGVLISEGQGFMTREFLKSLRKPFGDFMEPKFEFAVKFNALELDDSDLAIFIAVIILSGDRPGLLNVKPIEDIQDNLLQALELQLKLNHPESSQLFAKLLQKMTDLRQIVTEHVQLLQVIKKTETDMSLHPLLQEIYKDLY
Assay: Binding affinity at PPARgamma
Conditions: not given

In order of rising EC50:
1. c1ccc(CNCCOc2ccc3ccccc3c2)cc1  0.4 µM
2. COc1ccc(NCCCOc2ccc3ccccc3c2)cc1  33.8 µM

Target: T3, Peroxisome proliferator-activated receptor alpha (Homo sapiens) (UniProt Q07869)
T3 sequence (whole entry): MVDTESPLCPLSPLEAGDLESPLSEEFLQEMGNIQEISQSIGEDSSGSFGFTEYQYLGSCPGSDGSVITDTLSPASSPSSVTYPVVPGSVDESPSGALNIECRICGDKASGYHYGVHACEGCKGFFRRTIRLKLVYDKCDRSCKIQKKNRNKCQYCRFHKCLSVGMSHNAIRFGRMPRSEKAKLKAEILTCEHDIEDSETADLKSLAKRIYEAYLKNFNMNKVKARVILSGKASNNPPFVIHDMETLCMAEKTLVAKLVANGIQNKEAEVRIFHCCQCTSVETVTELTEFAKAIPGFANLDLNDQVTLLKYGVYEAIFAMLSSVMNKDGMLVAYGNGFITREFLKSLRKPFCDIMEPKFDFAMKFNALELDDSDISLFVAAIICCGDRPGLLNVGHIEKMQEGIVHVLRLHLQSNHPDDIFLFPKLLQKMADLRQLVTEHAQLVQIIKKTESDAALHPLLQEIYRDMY
Assay: Inhibition of PPARalpha at 50 uM
Conditions: not given

In order of rising inhibition:
1. c1ccc(CNCCCCOc2ccc3ccccc3c2)cc1  21.3%
2. c1ccc(CNCCOc2ccc3ccccc3c2)cc1  36.2%
3. COc1ccc(NCCCOc2ccc3ccccc3c2)cc1  44.5%
